Sampled rows, rich in hits. Any-hit rate of the full collection: about 2.9%.
CAL PDZ FP-1 – CAL PDZ peptide-binding inhibitors, primary screen, biochemical, fluorescence polarization, Cer-tagged CAL PDZ, HTS; 330,000 tested, 0.02% active; purified CAL PDZ, TMR-peptide fluorescence polarization, 1 h; AID 504414, 2011; inhibition, % at 20 µM;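 active means highest replicate inhibition of at least 40%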;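 further: plate controls were DMSO neutral control wells for no effect and unlabeled competitor peptide control wells for full effect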
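Control set: unlabelled peptide and DMSO controls / Material: purified CerCALP PDZ construct / Timing: 1 h incubation at room temperature before polarization reading / Doses: 20 µM, one dose / Detection: fluorescence polarization (mP)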
DENV2 CPE – inhibitors of DENV2 cytopathic effect, primary screen, cell-based, plate reader, single concentration; DENV2-infected cells, cytopathic effect rescue; CPE inhibition, % at 9.99 µM; 350,000 tested, 1.7% active; AID 651640, 2012; in the data active means CPE inhibition above about 20%, passing the limit was not always enough; inconclusive means no clear call, values can overlap the other calls; tested in BHK-21 cells;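 further: 0% = median of neutral control wells and 100% = median of positive control wells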
CAL PDZ FP-2 – untagged CAL PDZ binding inhibitors, primary screen, biochemical, fluorescence polarization, HTS. purified CAL PDZ, TMR-peptide fluorescence polarization, 1 h. inhibition, % at 24.9 µM. 300,000 tested, 0.92% active. AID 602252, 2012;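 active means mean inhibition of at least 30% with at least half of replicates also reaching 30%; inconclusive means no clear call, values can overlap the other calls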;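 further: 0% = DMSO neutral control and 100% = excess unlabeled competitor peptide PRC23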
SIRT5 inh – SIRT5 desuccinylase inhibitors, primary screen, biochemical, fluorescence imaging, single point, set 5. inhibition, % at 15 µM. 330,000 tested, 1.1% active. NAD-dependent protein deacylase sirtuin-5, mitochondrial (Homo sapiens), Q9NXA8. Purified SirT5, succinyl-peptide AMC, trypsin-coupled fluorescence; in the data active means inhibition above about 15%; inconclusive means no clear call, values can overlap the other calls
Target sequence (Q9NXA8 whole entry, looked up): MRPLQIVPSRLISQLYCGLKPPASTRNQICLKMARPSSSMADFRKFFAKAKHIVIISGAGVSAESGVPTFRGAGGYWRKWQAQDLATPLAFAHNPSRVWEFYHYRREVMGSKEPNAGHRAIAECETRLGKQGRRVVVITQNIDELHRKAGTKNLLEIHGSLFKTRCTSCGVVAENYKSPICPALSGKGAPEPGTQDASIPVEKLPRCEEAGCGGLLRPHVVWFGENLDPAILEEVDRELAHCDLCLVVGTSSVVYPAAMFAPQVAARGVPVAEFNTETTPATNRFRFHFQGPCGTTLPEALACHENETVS
ERAP1 HTS inh – human ERAP1 aminopeptidase inhibitors, primary screen, biochemical, single point, plate reader; AID 652197, 2013; recombinant ERAP1, Leu-AMC fluorescence, 60 min; Endoplasmic reticulum aminopeptidase 1 (Homo sapiens), Q9NZ08; inhibition, % at 10.7 µM; 340,000 tested, 0.15% active;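 active means mean replicate inhibition of at least 30%, or all replicates individually reaching that 30% level; inactive means mean below 30% and not every replicate reaching it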;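 further: 0% = neutral control wells and 100% = L-leucinethiol positive control wells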
S100A4 inh HTS – inhibitors of S100A4-myosin IIA peptide binding, primary screen, biochemical, fluorescence polarization, TAMRA-MyoIIA peptide | Protein S100-A4 (Homo sapiens), P26447 | inhibition, % at 10.7 µM | 360,000 tested, 0.14% active;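 active means mean inhibition of at least 70% across replicates, with every replicate also reaching that level; inconclusive means mean inhibition reaches 70% but some replicates fall short; inactive means mean inhibition below 70%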
Target sequence (P26447 whole entry, looked up): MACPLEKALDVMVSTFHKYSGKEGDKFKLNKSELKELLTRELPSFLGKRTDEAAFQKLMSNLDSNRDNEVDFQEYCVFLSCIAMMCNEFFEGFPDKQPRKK
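System – human S100A4 monomer protein, biochemical binding assay · Buffer or medium – Calcium-containing HEPES buffer, pH 7.2 · Timing – 5 min between mix addition and reading · Also added – TAMRA-labelled myosin IIA heavy-chain peptide probe, 5 nM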
Starred values were filed as active, the others as inactive; ? = inconclusive; . = no result given.

SMILES | CAL PDZ FP-1 | DENV2 CPE | CAL PDZ FP-2 | SIRT5 inh | ERAP1 HTS inh | S100A4 inh HTS
C[C@@H]1CN([C@H](C)CO)C(=O)Cc2cc(NS(=O)(=O)c3cccs3)ccc2O[C@H]1CN(C)Cc1ccc(-c2ccccc2)cc1 | . | 15 | . | 9 | -1 | 9
CCCN(C)C[C@@H]1OCCCC[C@H](C)Oc2ccc(NC(=O)Cc3ccccc3)cc2C(=O)N([C@@H](C)CO)C[C@@H]1C | . | 35* | . | 0 | 2 | 16
Cc1ccc(S(=O)(=O)N(C)C[C@@H]2OCCCC[C@H](C)Oc3ccc(NS(=O)(=O)c4c(C)noc4C)cc3C(=O)N([C@@H](C)CO)C[C@H]2C)cc1 | . | -3 | . | 5 | -1 | -17
COc1cccc(CN2CC(C(=O)NCCc3ccccc3C(F)(F)F)CCC2=O)c1 (centres undefined) | -1 | -2 | 57* | -4 | 0 | 11
Cc1noc(C)c1COc1cccc(C(=O)OCCOc2ccc(F)cc2)c1 | . | . | -4 | . | . | .
COc1cccc(CNC(=O)C[C@H]2CC[C@H](NC(=O)C3CC3)[C@H](CO)O2)c1 | . | 0 | . | 1 | 1 | 8
O=C(N[C@@H]1CC[C@@H](CC(=O)N2CCCCC2)O[C@@H]1CO)c1ccc2c(c1)OCO2 | . | -1 | . | 4 | -1 | 16
CC(C)(C)CNC(=O)c1ccc2c(c1)S(=O)(=O)c1cc(Cl)ccc1C2=O | -1 | 6 | 1 | . | 0 | 3
CN(C)CC1CC/C(=C\c2ccc(O)cc2)C1=O (centres undefined) | 0 | 1 | 12 | 4 | 2 | -2
CCCCn1c(N)c(N(CCC(C)C)C(=O)C2CC(=O)N(c3ccccc3OCC)C2)c(=O)[nH]c1=O (centres undefined) | -1 | 66* | . | 0 | 0 | 3
CC(=O)N[C@H]1C[C@@H]2O[C@@H](CO)CC[C@@H]2O[C@@H]1CCc1ccc(-c2ccc(F)cc2)cc1 | . | 13 | . | 2 | -2 | -1
CN(C)CC(=O)N1[C@H](C#N)[C@H](c2ccc(-c3ccc(C(=O)N(C)C)cc3)cc2)[C@H]1CO | . | 37* | . | 1 | 0 | -2
O=S1(=O)CCOCCCN1Cc1ccccc1Br | 1 | 33* | -1 | 0 | 2 | 1
CC12CCC(=O)N1C(C(=O)Nc1nc(-c3ccccc3)cs1)CS2 (centres undefined) | -1 | 29* | -3 | -1 | -1 | -2
Oc1cccc2ccc(/C=C/c3ccccc3Br)nc12 | 1 | -5 | 59* | 2 | 0 | -1
CC(=O)Nc1ccc(Oc2nc(-c3cccnc3)nc3sc4c(c23)CCCC4)cc1 | 0 | . | 67* | . | . | .
CO[C@@H]1CN(C)C(=O)c2cc(NC(=O)Nc3c(C)noc3C)ccc2OC[C@@H](C)N(CC2CC2)C[C@@H]1C | . | 3 | . | 1 | 0 | -1
COc1ccc(CC(=O)O/N=C(\N)Cc2ccc(OC)cc2)cc1 | -3 | . | -2 | . | . | .
O=C(NCCc1ccccc1F)c1ccc2c(c1)OCCO2 | -1 | 6 | 47* | 0 | 2 | -6
O=C(c1ccccc1)N1[C@@H](CO)[C@@H](c2ccccc2)C12CN(Cc1nccs1)C2 | . | 25* | . | 6 | -2 | -2
CN(C)CC(=O)N1CC2(C1)[C@@H](c1ccccc1)[C@@H](CO)N2C(=O)C1CC1 | . | 18 | . | -7 | -4 | 53
CC(NS(=O)(=O)c1ccc(Cl)c(Cl)c1)C(=O)OCC(=O)Nc1ccc2c(c1)OCO2 (centres undefined) | 70* | 1 | -6 | 1 | 2 | -9
CC1CC(C)CN(CCCNS(=O)(=O)c2ccc3c(c2)CCN3C(=O)C2CC2)C1 (centres undefined) | -3 | 3 | 120* | 1 | 2 | 3
C[C@@H](O)C#Cc1ccc([C@@H]2[C@H]3CN(C(=O)c4cccc(F)c4)CCCCN3[C@H]2CO)cc1 | . | -2 | . | 23* | . | .
